# Compounds with a hit are over-represented: about 2.4% of the library has one in this group of screens.
# Yeast life ext: extends the lifespan of yeast. hit rate 0.68% among 130,000. S. cerevisiae growth with nicotinamide, OD615; deaD strain in restrictive glucose medium. inhibition of the nicotinamide effect, % at 10 µM;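 active = inhibition above a set limit, placed 3 SD over the median of all compounds, cut at about 26% in these data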;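 note: 0% = nicotinamide-treated wells and 100% = cells grown without nicotinamide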
#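 Test system: DeaD-strain S. cerevisiae / Buffer or medium: restrictive glucose medium / Also added: nicotinamide 1.5 mM / Doses: one concentration, 10 µM, DMSO 0.25% / Schedule: 48 h at 30 °C / Signal: OD615 measurement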
# Arbovirus anti: arbovirus infection inhibition. arbovirus infection cell-based antiviral screen. inhibition, % at 10 µM. hit rate 0.37% among 200,000. AID 1251; in the data active = inhibition above about 30%
# Measles CPE: protection of cells from measles virus; Measles virus-infected cells, CPE protection, absorbance; hit rate 1.5% among 140,000; protection (pct of control), % at 4 µM; in the data active = protection mostly above about 24%, no sharp cut-off; inactive = mostly below about 26%
# Yeast growth inh: yeast BB579 growth reduction in restrictive medium. S. cerevisiae BB579 growth, OD615, 48 h. inhibition, % at 10 µM. hit rate 0.51% among 140,000. AID 804;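 active = inhibition above a set limit, 3 SD over the mean compound inhibition, cut at about 44% in these data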
#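 System: Saccharomyces cerevisiae DeaD strain BB579, replicative lifespan model yeast | Buffer or medium: Restrictive glucose-based CSMM-D medium | Times: 4 h preincubation and 48 h exposure at 30 °C | Detection: OD615 turbidity measurement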
# Rad51 HR inh: blocks human Rad51 in homologous recombination. Q06609. hRad51 DNA strand exchange, fluorescence dequenching. inhibition, % at 10 µM. hit rate 0.085% among 200,000. AID 1385;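 active = inhibition above 40% at the single screening dose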;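 note: 0% = DMSO control wells and 100% = blanks with heterologous ssDNA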
# Target sequence (Q06609 whole entry, looked up): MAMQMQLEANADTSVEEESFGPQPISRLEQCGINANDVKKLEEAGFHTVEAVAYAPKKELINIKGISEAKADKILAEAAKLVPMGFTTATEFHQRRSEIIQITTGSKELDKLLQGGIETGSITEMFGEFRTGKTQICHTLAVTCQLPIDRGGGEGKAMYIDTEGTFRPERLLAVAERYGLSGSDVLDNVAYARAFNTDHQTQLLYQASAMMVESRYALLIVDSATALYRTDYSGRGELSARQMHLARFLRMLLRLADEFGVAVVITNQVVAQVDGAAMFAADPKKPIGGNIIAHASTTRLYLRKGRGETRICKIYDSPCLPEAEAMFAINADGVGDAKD
#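 System: hRad51 filaments on single-stranded DNA; reagent: Fluorescein- and BHQ1-tagged 47-mer duplex; compound dosing: one concentration, 10 µM final; timing: filaments 15 min 37 °C, then compound 30 min; measured by: fluorescein emission 520 nm, excitation 485 nm; benchmarks: per-plate controls and blanks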
# HMGR II inh: E. faecalis class II HMG-CoA reductase inhibition; purified E. faecalis HMGR, NADPH absorbance 340 nm kinetic; inhibition, % at 10 µM; hit rate 0.41% among 190,000; AID 1066;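 active = inhibition above a set limit, the median over all tested compounds plus 3 SD, cut at about 9.5% in these data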;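 note: enzyme runs in reverse so mevalonate oxidation gives rising NADPH absorbance; 0% = complete reaction with DMSO and 100% = background rate lacking mevalonate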
# The depositor's hits bear a star; / = no result shown.
SMILES,Yeast life ext,Arbovirus anti,Measles CPE,Yeast growth inh,Rad51 HR inh,HMGR II inh
COCCn1c(=S)[nH]c2cc(C(=O)N3CCc4ccccc43)ccc2c1=O,-10.6,10.0,59.1*,-9.0,-2.3,-2.2
Cc1nn(-c2ccccc2)c(N2CCCC2)c1/C=N/NC(=O)c1ccccc1O,-5.2,-4.8,4.2,-34.6,-6.3,-1.3
CCN(CC)c1ccc(C=C2C(=O)OC3(CCCC3)OC2=O)cc1,9.0,-5.9,39.8*,-23.4,-65.0,-2.3
O=C(NC1CCN(Cc2ccccc2)CC1)c1cccc(S(=O)(=O)Nc2cc(C(F)(F)F)ccc2Cl)c1,4.1,32.8*,11.5,-9.6,/,-7.6
S=C(Nc1ccccc1)Nc1ccc(Cl)cc1Cl,-7.0,7.4,15.2,-12.3,0.9,-8.1
COc1cccc(-c2nnc(SCC(=O)Nc3ccc(S(N)(=O)=O)cc3)n2C)c1,-5.5,-0.9,5.9,-33.9,-5.0,-4.6
OC(CN1CCN(c2ccccc2)CC1)Cn1c2ccccc2c2ccccc21 (configuration not stated),-6.9,13.7,3.1,-17.0,-2.8,-0.6
CCOC(=O)C(CC)n1cnc2c(nnn2-c2ccc(OC)cc2)c1=O (configuration not stated),2.3,4.2,13.3,1.2,5.7,27.0*
COc1ccc(-n2c(C)cc(/C=C3\C(=O)NN(c4ccccc4)C3=O)c2C)cc1,6.1,-5.3,99.0*,-41.3,4.1,-1.3
Cc1ccc(C(=O)OCC(=O)NCc2ccco2)cc1,56.1*,0.6,12.4,-29.4,0.3,-4.1
C=CCc1cc(OC)ccc1OCCOCCN1CCc2ccccc2C1,/,-2.3,/,/,13.3,-0.8
Cc1cc(O)c(/C=N/Nc2ccccc2)c(=O)o1,-15.7,-37.0,4.6,86.8*,2.0,4.7
O=C(O)CCC(=O)Nc1sc2c(c1C(=O)Nc1cccc3ccccc13)CCCCC2,30.1*,7.4,18.3,-19.0,11.5,-3.3
c1ccc2cc(CSCc3nc4ccccc4[nH]3)ccc2c1,-0.8,9.2,2.5,-57.7,/,-3.7
Cc1cc(NC(=O)CCN2C(=O)/C(=C\c3ccccc3)SC2=S)no1,/,/,/,/,-5.4,/
COc1ccc(NC(=O)CCN2CCC(C)CC2)cc1,2.8,1.2,10.8,-38.1,-5.2,0.8
Cc1ccc(-c2nc3ccc(Cl)cc3n2OC(C)C(=O)O)cc1 (configuration not stated),/,2.6,/,/,19.3,-5.4
CC(=O)N1N=C(c2ccccc2)OC12CCCC2,/,5.4,/,/,-0.1,-1.5
CC(C)(CO)CNC(=O)CC1C(=O)NCCN1CC(c1ccccc1)c1ccccc1 (configuration not stated),/,31.7*,/,/,-1.5,-2.4
O=C(NCc1ccco1)c1cccc2c1C(=O)N(C1CCCCC1)C2,-0.3,-10.9,2.2,-38.1,-1.8,-4.9
CCCCC(CC)CNC(=O)CN(C)S(=O)(=O)c1cccc2nsnc12 (configuration not stated),-2.2,-8.8,38.3*,-38.9,-5.8,-4.3
Cc1nn(CC(=O)NCc2cccc3ccccc23)c(=O)c2ccccc12,-5.8,-22.0,11.7,-33.9,-0.9,-0.1
CCCC(=N)C1=C(O)CC(CC(C)SCC)CC1=O (configuration not stated),-9.4,7.4,6.6,-8.9,11.9,-6.3
O=[N+]([O-])c1ccc(OCC(O)CN2CCN(c3ccccc3F)CC2)cc1 (configuration not stated),2.8,11.2,14.2,-36.0,-0.9,0.0
O=C(c1cc(-c2ccc(O)cc2)on1)N1CCc2ccccc2C1,-13.3,-22.6,6.5,-7.2,1.2,-8.2
SMILES,Yeast life ext,Arbovirus anti,Measles CPE,Yeast growth inh,Rad51 HR inh,HMGR II inh
O=C(c1cncc(Br)c1)N1CCc2ccccc2C1,43.1*,7.6,10.3,-53.8,-0.9,-2.4
CC(=O)Nc1ccc(S(=O)(=O)Nc2cccc(N(C)S(C)(=O)=O)c2)cc1,3.0,5.7,5.2,-11.7,0.1,3.0
CCNC(=O)COc1ccc(-c2ccccc2)cc1,-10.0,-8.5,62.1*,-5.9,-12.0,-4.3
COc1ccc(CCn2c(-c3ccccc3)nc3c(c(=O)c4ccccc4n3C)c2=O)cc1,31.0*,-9.8,14.6,-58.4,37.4,-1.0
CC12CN3CC(C)(CN(C1)C3c1ccc(Br)cc1O)C2 (configuration not stated),32.6*,3.2,1.8,-43.8,-9.4,0.0
CCN(CC)CCNc1nc(-c2ccccc2)nnc1C(F)(F)F,-5.1,-0.9,42.8*,-27.3,-3.5,-1.5
COc1cc(C)c2c(c1C=O)Oc1c(c(C)c(O)c3c1C(O)OC3=O)OC2=O (configuration not stated),/,0.2,/,/,47.4*,-3.6
COC(=O)c1cccc(Nc2nc(-c3cccnc3)nc3ccccc23)c1,/,/,/,/,17.3,/
O=C(CSc1nc(-c2ccncc2)nn1CC(=O)N1CCCCC1)NC1CCCC1,-8.0,1.2,4.7,-0.1,-6.9,-5.7
CCC1S/C(=N/C(=O)NC2CCCCC2)NC1=O (configuration not stated),/,10.6,18.4,-29.8,-10.2,10.2*
O=C(CSc1ncccn1)NC(=O)c1ccccc1,/,8.1,/,/,3.9,-1.8
O=C(CCCn1c(=S)[nH]c2ccccc2c1=O)N1CCN(c2cccc(Cl)c2)CC1,1.7,4.3,59.0*,-44.7,-2.5,-3.6
O=C(C1CC1)N1CCC(C(O)(c2ccccc2)c2ccccc2)CC1,-0.2,-1.6,4.8,-8.5,-3.4,-4.4
COc1ccc(C2C(=O)c3ccccc3C2=O)cc1OC,/,2.9,/,/,-3.8,3.5
Cn1c(NCc2ccccc2O)nc2ccccc21,-6.1,2.3,28.2*,-22.6,2.2,2.1
CC(C)CNC(=O)C1CCCN(C(=O)NCc2ccccc2)C1 (configuration not stated),/,10.0,/,/,5.0,-6.2
CCn1c(Sc2nc(C)nc3scc(-c4cccs4)c23)n[nH]c1=O,-6.6,16.4,21.3,99.0*,5.1,-0.5
O=S1(=O)C=CC(c2ccccc2)C1 (configuration not stated),/,/,/,/,16.3,/
CCOc1cc2c3c(c1)C1(OCCO1)C(=O)N3C(C)(C)CC2C (configuration not stated),0.2,-0.6,3.2,-33.3,/,1.3
CC(C)NS(=O)(=O)c1cc(C(=O)O)ccc1Cl,26.5*,-0.8,2.6,-24.0,/,-1.3
COCCNC(=O)CN1CCN(Cc2cccc(Cl)c2)C1=O,-2.8,4.2,7.8,-42.8,1.2,1.1
Cc1cc(N2CCN(c3ccccc3)CC2)n2cc(-c3ccccc3)nc2n1,-10.9,-6.1,3.8,-9.2,4.3,-3.5
CC(C)OCCCNC(=O)Nc1cccc2ccccc12,/,-3.8,/,/,-8.5,14.2*
COc1cc(/C=N/NC(=O)c2ccncc2)ccc1OCc1cnc(Cl)s1,/,6.0,/,/,-13.4,5.7
Cc1ccc2nc(NC(=O)C3=NN(c4ccccc4)C(=O)CC3)sc2c1,-5.2,60.5*,20.8,-50.1,-1.6,0.1
COc1ccc(C(=O)NNC(=S)NC(=O)c2ccco2)cc1,33.4*,-25.4,3.0,-16.9,3.4,-0.6
c1ccc(N2CCN(c3nnnn3-c3ccccc3)CC2)cc1,-13.4,-3.1,7.4,-54.2,0.9,-1.1
C[N+]1(C)CC2([N+](=O)[O-])CC=C(Oc3ccccc3)C([N+](=O)[O-])(C2)C1 (configuration not stated),-5.0,7.0,19.3,-15.5,3.0,-5.6
CCC1CSC(Nc2ccc(C(=O)/C=C/c3ccc(OC)c(OC)c3)cc2)=N1 (configuration not stated),-5.7,-32.1,6.7,-39.6,/,-4.8
